Reference: PMC6008205 (Journal of controlled release : official journal of the …, 2018)

How the values were obtained:
[1] = Dynamic light scattering particle size and PDI of CSPNs; assay type: physicochemical; conditions: DLS in ultrapure water, peptide nanodrills 0.4 mM, triplicate
Summary of the method: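 Nanodrills formed spontaneously on vortexing peptide in ultrapure water or PBS pH 7.4. They were measured at 0.4 mM by dynamic light scattering in a quartz cuvette after 2 min equilibration. Measurements were done in triplicate and reported as arithmetic mean ± standard deviation.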

[2] = ANS spectrofluorimetric analysis of hydrophobic regions; assay type: physicochemical; conditions: ANS 0.2 µM, CSPNs 2–16 µM, excitation 356 nm; relative to 2F-RT
Summary of the method: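 Test peptides were dissolved in water at 2–16 µM, and the ANS probe was added at 0.2 µM. Spectra were read on a fluorescence microplate reader at ambient temperature, with excitation at 356 nm and emission scanned from 380–600 nm. All measurements were done in triplicate and reported as arithmetic mean ± standard deviation.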

[3] = Tapping mode AFM analysis of nanodrill size and mechanical stability; conditions: tapping mode AFM on mica under water, 400 µM peptide solution

PDI [1]: 0.434
Mean ANS fluorescence intensity compared to 2F-RT [2]: five-fold increase
Aspect ratio by AFM [3]: 6.2±3.9
Nanodrill size (length) by AFM [3]: 105±67 nm
Substance: FFF--(RADA)2-Tat [3F-RT]
